Active and inactive are the calls of the source. The rule behind the calls is not given here.
What was measured:
BMDM [1] = experiment: Inhibition of LPS-induced IkBbeta protein level in mouse BMDM treated 2 hrs after LPS challenge measured up to 120 mins by Western blot analysis; type: functional, cell-based
[2] = target: T1, Inhibitor of nuclear factor kappa-B kinase subunit alpha (Mus musculus) (UniProt Q60680); experiment: Inhibition of LPS-induced IkappaBalpha phosphorylation in C57BL/6 mouse alveolar macrophages measured up to 120 mins by Western blot analysis
T1 sequence (whole entry): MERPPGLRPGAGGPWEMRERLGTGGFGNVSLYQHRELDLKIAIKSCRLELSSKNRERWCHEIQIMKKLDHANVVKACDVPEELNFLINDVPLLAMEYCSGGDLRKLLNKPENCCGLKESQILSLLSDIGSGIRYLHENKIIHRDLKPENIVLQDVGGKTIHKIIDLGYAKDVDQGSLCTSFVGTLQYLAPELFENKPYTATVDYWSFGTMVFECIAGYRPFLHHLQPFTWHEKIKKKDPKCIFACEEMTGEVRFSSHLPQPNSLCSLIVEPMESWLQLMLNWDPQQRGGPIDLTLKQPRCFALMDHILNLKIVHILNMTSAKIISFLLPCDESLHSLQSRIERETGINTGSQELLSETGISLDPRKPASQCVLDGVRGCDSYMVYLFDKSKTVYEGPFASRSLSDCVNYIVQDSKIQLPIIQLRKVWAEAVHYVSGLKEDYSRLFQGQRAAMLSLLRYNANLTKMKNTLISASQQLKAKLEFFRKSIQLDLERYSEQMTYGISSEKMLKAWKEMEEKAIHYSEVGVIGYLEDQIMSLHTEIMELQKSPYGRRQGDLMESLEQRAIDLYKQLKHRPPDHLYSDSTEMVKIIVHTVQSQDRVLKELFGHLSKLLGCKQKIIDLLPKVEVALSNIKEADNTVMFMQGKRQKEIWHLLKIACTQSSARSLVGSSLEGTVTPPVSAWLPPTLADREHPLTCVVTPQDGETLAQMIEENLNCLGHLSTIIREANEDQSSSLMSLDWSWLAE

BMDM [3] = experiment: Inhibition of LPS-induced IkBbeta degradation in mouse BMDM treated 2 hrs after LPS challenge measured up to 120 mins by Western blot analysis; type: functional, cell-based
Mus musculus [4] = organism: Mus musculus; experiment: Induction of IKK activity in mouse BMDM assessed as GST-IkappaBalpha phosphorylation by immunoprecipitation kinase assay
Mus musculus [5] = organism: Mus musculus; experiment: Inhibition of LPS-induced IKK activity in mouse BMDM assessed as GST-IkappaBalpha phosphorylation after 5 mins by immunoprecipitation kinase assay
BMDM [6] = experiment: Inhibition of LPS-induced c-jun mRNA expression in mouse BMDM up to 3 hrs by Northern blot analysis; type: functional, cell-based
BMDM [7] = experiment: Inhibition of LPS-induced IP-10 mRNA expression in mouse BMDM up to 3 hrs by Northern blot analysis; type: functional, cell-based
BMDM [8] = experiment: Inhibition of LPS-induced RANTES mRNA expression in mouse BMDM up to 3 hrs by Northern blot analysis; type: functional, cell-based
BMDM [9] = experiment: Inhibition of LPS-induced IL-12beta mRNA expression in mouse BMDM up to 3 hrs by Northern blot analysis; type: functional, cell-based
Macrophage [10] = experiment: Inhibition of LPS-induced c-jun mRNA expression in mouse alveolar macrophages after 90 mins by Northern blot analysis; type: functional, cell-based
MEF [11] = experiment: Inhibition of LPS-induced IP-10 mRNA expression in MEF after 90 mins by Northern blot analysis; type: functional, cell-based; conditions: Mus musculus
MEF [12] = experiment: Inhibition of LPS-induced c-jun mRNA expression in MEF after 90 mins by Northern blot analysis; type: functional, cell-based; conditions: Mus musculus
BMDM [13] = experiment: Inhibition of heat-killed Staphylococcus aureus-induced RANTES mRNA expression in mouse BMDM by Northern blot analysis; type: functional, cell-based
BMDM [14] = experiment: Inhibition of heat-killed Staphylococcus aureus-induced B7h mRNA expression in mouse BMDM by Northern blot analysis; type: functional
BMDM [15] = experiment: Inhibition of heat-killed Staphylococcus aureus-induced c-jun mRNA expression in mouse BMDM by Northern blot analysis; type: functional, cell-based
MEF [16] = experiment: Effect on TNF-induced c-jun mRNA expression in MEF by Northern blot analysis; type: functional, cell-based; conditions: Mus musculus
MEF [17] = experiment: Inhibition of TNF-induced IkappaBalpha expression in mouse MEF up to 120 mins by Western blot analysis; type: functional, cell-based
[18] = target: MAP kinase p38 (Mus musculus) (UniProt P47811+O08911+Q9WUI1+Q9Z1B7); experiment: Inhibition of TNF-induced p38 phosphorylation in mouse MEF up to 120 mins by Western blot analysis
Epithelial cell = experiment: Inhibition of TNF-induced IkappaBalpha expression in human bronchial epithelial cells up to 120 mins by Western blot analysis; type: functional, cell-based
[19] = target: T2, Inhibitor of nuclear factor kappa-B kinase subunit alpha (Homo sapiens) (UniProt O15111); experiment: Inhibition of IkappaBalpha phosphorylation in human WI38 cells assessed after 2 hrs by Western blot analysis; type: cell-based; conditions: WI-38
T2 sequence (whole entry): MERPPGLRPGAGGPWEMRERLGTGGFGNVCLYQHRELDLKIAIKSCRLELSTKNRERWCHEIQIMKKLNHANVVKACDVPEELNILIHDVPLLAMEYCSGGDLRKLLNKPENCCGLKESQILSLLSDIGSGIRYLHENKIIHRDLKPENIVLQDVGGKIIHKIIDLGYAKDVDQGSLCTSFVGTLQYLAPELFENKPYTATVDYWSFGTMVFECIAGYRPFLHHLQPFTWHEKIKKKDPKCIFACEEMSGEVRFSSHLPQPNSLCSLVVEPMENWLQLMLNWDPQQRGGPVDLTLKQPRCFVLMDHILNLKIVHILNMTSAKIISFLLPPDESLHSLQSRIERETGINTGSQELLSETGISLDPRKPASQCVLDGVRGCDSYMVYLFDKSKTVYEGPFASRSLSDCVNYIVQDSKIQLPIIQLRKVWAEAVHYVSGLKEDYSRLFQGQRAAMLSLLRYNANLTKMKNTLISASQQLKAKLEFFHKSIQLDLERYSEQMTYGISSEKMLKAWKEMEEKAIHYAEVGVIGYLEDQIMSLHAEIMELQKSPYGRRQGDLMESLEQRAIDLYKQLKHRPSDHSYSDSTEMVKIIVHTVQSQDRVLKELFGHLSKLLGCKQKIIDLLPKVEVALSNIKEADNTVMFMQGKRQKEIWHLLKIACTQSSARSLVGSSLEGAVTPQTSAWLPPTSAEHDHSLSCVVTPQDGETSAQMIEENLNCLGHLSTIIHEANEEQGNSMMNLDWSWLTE
Method in brief: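 WI38 lung fibroblasts and bronchial epithelial cells were stimulated for 2 hours. The same Western blot was probed for PARP cleavage, total IκBα and phosphorylated IκBα.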

PBMC = experiment: Inhibition of LPS-induced IkappaBalpha mRNA expression in human PBMC up to 50 uM by Northern blot analysis; type: functional, cell-based
Blood = experiment: Inhibition of LPS-induced TNF production in human whole blood after 3 hrs; type: functional, tissue-based
BMDM [20] = experiment: Induction of c-jun mRNA expression in mouse BMDM at 50 uM after 2 hrs by Northern blot analysis; type: functional
Macrophage [21] = experiment: Inhibition of LPS-induced IkappaBalpha mRNA expression in mouse C57BL/6 mouse alveolar macrophages up to 50 uM by Northern blot analysis; type: functional, cell-based

Activity [2]: Active | Activity (Mus musculus [4]): inactive | Activity (Mus musculus [5]): Active | Activity [18]: Active | Activity [19]: Active
Compound: CCCCCCCCCC(=O)CC(=O)N[C@H]1CCOC1=O
Activity (BMDM [1]): inactive | Activity (BMDM [3]): Active | Activity (BMDM [6]): Dose-dependent effect | Activity (BMDM [7]): Dose-dependent effect | Activity (BMDM [8]): Dose-dependent effect | Activity (BMDM [9]): Dose-dependent effect | Activity (Macrophage [10]): Dose-dependent effect | Activity (MEF [11]): Dose-dependent effect | Activity (MEF [12]): Dose-dependent effect | Activity (BMDM [13]): Active | Activity (BMDM [14]): Active | Activity (BMDM [15]): Active | Activity (MEF [16]): Active | Activity (MEF [17]): Active | Activity (Epithelial cell): Active | Activity (PBMC): Active | Activity (Blood): Active | Activity (BMDM [20]): Active | Activity (Macrophage [21]): Active

— ChEMBL document CHEMBL1152866, “Modulation of gene expression via disruption of NF-kappaB signaling by a bacterial small molecule” (Science, 2008)
